The term CL/F denotes clearance divided by bioavailability, as obtained after extravascular dosing. One may read the Vd/F as the volume of distribution divided by bioavailability. A word on the IC50: it is the concentration needed to halve the response being measured.

Results on two compounds are retold here after paper PMC6688896 (Bioorganic & medicinal chemistry, 2018).

Read-outs that look alike come from different tables or passages of the source.

Data set [1] can be described thus: Body weight in CRC240 PDX xenograft study. In kind it is in vivo. The settings on record: DK419 1 mg/kg orally daily for 11 days, tumor-bearing NOD/SCID mice.
The test system of another data set is CCD841Co colonic cells. The data set is described as follows: Oxygen consumption rate, Seahorse XFp analyzer. Type of data set: cell-based. The settings on record: 1 μM, vs DMSO control media. A digest of the protocol:
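CCD841Co cells seeded at 8000 cells/well in XFp miniplates and attached overnight (37 °C, 5% CO2). Basal OCR recorded, then 1 μM test compound or DMSO in media added. Mito Stress Test followed with sequential 1 μM oligomycin, 1 μM FCCP, and 0.5 μM rotenone plus antimycin A. Mean ± SD, n = 2.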

Data set [2] in a line: Plasma pharmacokinetics after oral dose. Type of data set: in vivo, NOD/SCID mice. The following applies: DK419 1 mg/kg oral, mice. The essentials:
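Test compound at 0.2 mg/mL in 10% N-methylpyrrolidinone/90% PEG300, single oral 1 mg/kg to NOD/SCID mice (n = 4). Serial tail-vein blood into heparin, pre-dose to 72 h. Plasma extracted with ethyl acetate plus an internal standard analog, then LC/MS/MS; calibration range 2.4 (LLOQ) to 1000 ng/mL. Parameters from compartmental (first-order absorption/elimination) and non-compartmental analysis.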

Another data set deals with CRC240 PDX tumors. The data set is described as follows: CRC240 PDX xenograft tumor growth. Type of data set: in vivo, NOD/SCID mice. The settings on record: vs vehicle, n = 3. The essentials:
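CRC240 PDX tissue washed and minced in PBS at 150 mg/ml, 200 μl implanted in NOD/SCID flanks. At about 100 mm3, mice randomized and dosed orally once daily for 11 days with test compound suspended at […] in 10% 1-methyl-2-pyrrolidinone/90% PEG300, or vehicle. Tumor size and body weight on days 0, 4, 8, 11; mean ± SEM, n = 3; two-tailed Student's t test vs vehicle.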

A further data set relates to six CRC tumor cell lines. The data set can be described thus: MTS cell proliferation assay, panel of six CRC cell lines. Type of data set: cell-based. The settings on record: 72 h, read-out: IC50 values, range over the six CRC cell lines. A digest of the protocol: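 Six CRC lines, each in its own medium (Leibovitz's, McCoy's 5A, MEM or RPMI) with 10% FBS and penicillin-streptomycin. Seeded at 5000 cells/well, then exposed 72 h to test compound over 0.04–10 μM or 0.001–10 μM depending on compound. Viability by colorimetric MTS; IC50 from curve fitting.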
(Tetrazolium assays rely on reduction of a dye to a coloured formazan, in cell work by metabolically active cells.)

The next data set has as its system pAMPK in CCD841Co cells. The data set is described as follows: Phospho-AMPK levels by Western blot. Type of data set: cell-based. The settings on record: whole cell lysate, vs DMSO control. A digest of the protocol:
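CCD841Co cells grown in MEM with 1 mM pyruvate, non-essential amino acids, 10% FBS. Plated at 0.27 million/well on poly-D-lysine-coated 12-well plates and attached overnight. Medium replaced with test compound or DMSO diluted in DMEM with 2 mM pyruvate and 2 mM L-glutamine. Lysed in Laemmli buffer; immunoblotted for phospho-AMPK (Thr172) and total AMPK, β-actin loading control.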
On the technique in general: Immunoblotting shows a protein as a band on a membrane.

The conditions of data set [3]: Niclosamide 200 mg/kg oral, mice, plasma, non-compartmental, cited from earlier work.
For a further data set, the system named is HCT116 cells. The settings on record: 0.5 and 1.5 μM; cited from earlier work.

On to `O=C(Nc1ccc(C(F)(F)F)cc1)c1cc(Cl)cc2nc(C(F)(F)F)[nH]c12` [DK419, 6-chloro-2-(trifluoromethyl)-N-(4-(trifluoromethyl)phenyl)-1H-benzo[d]imidazole-4-carboxamide], for which the body weight entry in data set [1] is given as “Neither DK419 nor Niclosamide produced a change in body weight”. In addition, the oxygen consumption rate result in the data set on CCD841Co colonic cells is given as “increases the rate of oxygen consumption”. Besides, the “time for which plasma levels were sustained” value in data set [2] is “more than 24 hours”. Further, in data set [2] (plasma, compartmental), the AUCinf was 16300 ng·h/mL (per kg BW), the AUCinf/DOSE is 16.3 µg·h/mL (per mg), the CL/F is reported as 0.06 L/h (per kg BW) and the Vd/F is 0.98 L (per kg BW). In data set [2] (plasma, non-compartmental), the AUCinf was 16900 ng·h/mL (per kg BW), the AUCinf/DOSE is 16.9 µg·h/mL (per mg), the CL/F was 0.06 L/h (per kg BW) and the “Vd/F (Vz)” value is listed as 0.80 (Vz) L (per kg BW). For the same compound, the AUC0-LAST in data set [2] (plasma, non-compartmental, 0–72 h) was 16.8 ( 0–72 h) h μg/mL (per kg BW). In the data set on CRC240 PDX tumors (DK419 1 mg/kg orally daily for 11 days), the “growth of CRC240 PDX tumors (tumor volume)” value is “inhibited the growth of CRC240 PDX tumors compared to vehicle control”. The IC50 with six CRC tumor cell lines fell in the range of 70 to 360 nM. In addition, the “pAMPK levels by Western blot” value in the data set on pAMPK in CCD841Co cells is “increased the levels of pAMPK”.
In the case of `O=C(Nc1ccc([N+](=O)[O-])cc1Cl)c1cc(Cl)ccc1O` [Niclosamide, reference compound], the results for the oxygen consumption rate entry in the data set on CCD841Co colonic cells and in the data set with HCT116 cells were “increases the oxygen consumption rate” and “caused oxygen consumption rate to increase”, respectively. The AUC0-LAST in data set [3] (0–24 h) is reported as 1.01 ( 0–24 h) h μg/mL (per kg BW). Moreover, the AUCinf in data set [3] is 1020 ng·h/mL (per kg BW). For the same compound, in the data set on CRC240 PDX tumors (Niclosamide 72 mg/kg orally daily for 11 days), the “growth of CRC240 PDX tumors (tumor volume)” value is on record as “inhibited tumor growth”. Further, the IC50 in the data set with six CRC tumor cell lines lay in the range of 110 to 2390 nM. For the same compound, the “pAMPK levels by Western blot” value with pAMPK in CCD841Co cells is recorded as “increased pAMPK levels versus control”.
